Reference: publication PMC5071122 (The Pediatric infectious disease journal, 2016)
Read-outs that look alike come from different tables or passages of the source. Starred links: 1 amine or outer side, 2 acyl side, 3 side chain; linkers in the order of their positions; H or OH if unused. Positions of bridges follow the written chain, without caps; N, C: chain ends. Non-standard residues stand in square brackets, D forms with d. Residues, ends and D or L forms follow the SMILES beside them. *: point of attachment. hTyr(3S-OH,4S-OH,3'-OSO3H) = N[C@H](C(=O)O)[C@H](O)[C@@H](O)c1ccc(O)c(OS(=O)(=O)O)c1; Orn(4R-OH,5R-OH) = O=C([C@H](C[C@@H](O)[C@@H](O)N[*:3])N[*:1])[*:2]; Pro(3S-OH,4S-Me) = C[C@H]1CN[C@H](C(=O)O)[C@H]1O; X1 = CCCCCOc1ccc(-c2cc(-c3ccc(C(=O)*)cc3)no2)cc1; Gln(3R-OH) = NC(=O)C[C@@H](O)[C@H](N)C(=O)O; Hyp = O=C(O)[C@@H]1C[C@@H](O)CN1

What was measured:
[1] = Open-label PK trial of IV micafungin in infants on ECMO; conditions: human, in vivo
[2] = Observed micafungin exposure; format: in vivo, infants; conditions: 4 mg/kg IV every 24h
In short: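 Infants on ECMO, prophylactic arm, given IV test compound 4 mg/kg every 24h for up to 8 days. EDTA arterial plasma sampled around dose 4, from pre-infusion to 22-24h post-infusion, and assayed by HPLC-fluorescence (LLOQ 0.05 mg/L). AUC0-24 was computed from observed data by the linear-up log-down trapezoidal method and compared with the therapeutic target of 75-139 mg*h/L.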

[3] = Safety: adverse events in infants on ECMO receiving micafungin; format: in vivo
[4] = cited from earlier work
[5] = ref 33; cited from earlier work
[6] = cited from earlier work; remark: listed apart in the source
[7] = via hepatic transporter proteins; cited from earlier work
[8] = neonatal trial of 15 mg/kg/day; standard deviation 99; cited from earlier work
[9] = phase III efficacy trial, used as target efficacy exposure; cited from earlier work
[10] = infants and children receiving micafungin; cited from earlier work
[11] = cited from earlier work; remark: listed apart in the source
Candida spp = conditions: ref 6-8; cited from earlier work

## CCCCCOc1ccc(-c2cc(-c3ccc(C(=O)N[C@H]4C[C@@H](O)[C@@H](O)NC(=O)[C@@H]5[C@@H](O)[C@@H](C)CN5C(=O)[C@H]([C@H](O)CC(N)=O)NC(=O)[C@H]([C@H](O)[C@@H](O)c5ccc(O)c(OS(=O)(=O)O)c5)NC(=O)[C@@H]5C[C@@H](O)CN5C(=O)[C@H]([C@@H](C)O)NC4=O)cc3)no2)cc1 [micafungin] (X1-[Orn(4R-OH,5R-OH)]T[Hyp][hTyr(3S-OH,4S-OH,3'-OSO3H)][Gln(3R-OH)][Pro(3S-OH,4S-Me)]; lactam 1-C)
[1]
  Vd: 0.64 L/kg
  clearance: 0.683 mL/min/kg
[2]; after dose 1 and 4, Two/4 infants
  Infants with a hemofilter achieving AUC0-24 within or above the therapeutic target range: 50%
[2]; prophylactic arm, 3/5 infants sampled around dose 4
  Infants within the therapeutic range after dose 4: 60%
[2]; prophylactic arm, 5/11 infants
  Infants achieving the therapeutic exposure target (75-139 mg*h/L) after a single dose: 45%
[3]; 12 infants on ECMO, study period
  Deaths considered related to micafungin: None
[3]; cohort of infants supported by ECMO
  Tolerability: well tolerated
[4]; ref 14
  Protein bound: > 99%
[4]; ref 33
  Protein bound: > 99%
[5]
  logP: −1.5
[6]; ref 15, 25
  V reported in infants not on ECMO: 0.34 to 0.54 L/kg
[6]; ref 19, 24-26
  CL, previously reported values for infants not supported by ECMO: 0.333 to 0.65 mL/min/kg
[7]
  Excreted primarily unchanged into bile and feces: 71%
[8]
  Mean (standard deviation) exposure deemed safe: 438 µg·h/mL
[9]
  AUC0-24 range, exposure of adult participants who cleared their fungal infection: 75 to 139 µg·h/mL
[10]
  Hypokalemia, proportion of infants and children: 2%
  Liver toxicity, proportion of infants and children: 3%
[11]; reconstituted, room temperature, exposed to light
  Time reconstituted micafungin is stable: up to 24 hours
[11]; ref 16
  Light sensitivity: light-sensitive
Candida spp
  Activity against a broad spectrum of Candida spp: fungicidal
  Biofilm penetration: can penetrate biofilms
